Experimental data reported in ChEMBL document CHEMBL1221342, “Synthesis and in vitro antitumor activity of new 4,5-dihydropyrazole derivatives” (Bioorg Med Chem, 2010).

Tests used:
SF-295 = assay: Growth inhibition of human SF295 cells after 48 hrs by SRB assay; format: functional; conditions: SF-295, 48 h
Procedure, shortened: (§1)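 NCI 60-cell-line screen. Cells grown in RPMI1640 with 5% fetal calf serum and 2 mM L-glutamine, with inoculum density set by cell line. Preincubated 24 h, then given compound in DMSO at 10^-4 to 10^-8 M (five 10-fold steps) for 48 h continuous exposure. Growth measured by SRB protein assay. GI50, TGI and LC50 reported as –log molar.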

NCI-H322M = assay: Growth inhibition of human NCI-H322M cells after 48 hrs by SRB assay; format: functional; procedure, shortened: as §1
PC-3 = assay: Growth inhibition of human PC3 cells after 48 hrs by SRB assay; format: functional; conditions: PC-3, 48 h; procedure, shortened: as §1
786-0 = assay: Growth inhibition of human 786-0 cells after 48 hrs by SRB assay; format: functional; conditions: 786-0, 48 h; procedure, shortened: as §1
HOP-62 = assay: Growth inhibition of human HOP62 cells after 48 hrs by SRB assay; format: functional; conditions: HOP-62, 48 h; procedure, shortened: as §1
HL-60(TB) = assay: Growth inhibition of human HL-60(TB) cells after 48 hrs by SRB assay; format: functional; conditions: HL-60, 48 h
Procedure, shortened: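 NCI 60-cell-line screen: cells grown in RPMI1640 with 5% fetal calf serum and 2 mM L-glutamine, preincubated 24 h, then exposed to compound in DMSO at five concentrations (10^-4 to 10^-8 M) for 48 h continuous exposure. Growth estimated by sulforhodamine B protein assay; reported as pGI50 (-log molar concentration inhibiting net cell growth by 50%).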

OVCAR-4 = assay: Growth inhibition of human OVCAR4 cells after 48 hrs by SRB assay; format: functional; conditions: OVCAR-4, 48 h; procedure, shortened: as §1
NCI-H460 [1] = assay: Cytotoxicity against human NCI-H460 cells after 72 hrs by SRB assay; format: functional, cell-based; conditions: NCI-H460, 72 h
Procedure, shortened: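 NCI-H460 (ATCC) cells seeded in 96-well plates in growth medium. Scalar drug concentrations added 24 h after plating, then 72 h exposure. Surviving cells stained with sulforhodamine B, OD read at 570 nm. IC50 (50% growth inhibition) fitted from dose–response curves. Mean ± SE of at least three independent experiments.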

NCI-H460 [2] = assay: Growth inhibition of human NCI-H460 cells after 48 hrs by SRB assay; format: functional; conditions: NCI-H460, 48 h; procedure, shortened: as §1
MOLT-4 = assay: Growth inhibition of human MOLT4 cells after 48 hrs by SRB assay; format: functional; conditions: MOLT-4, 48 h; procedure, shortened: as §1
MCF7 = assay: Growth inhibition of human MCF7 cells after 48 hrs by SRB assay; format: functional; conditions: MCF7, 48 h; procedure, shortened: as §1
T47D = assay: Growth inhibition of human T47D cells after 48 hrs by SRB assay; format: functional; procedure, shortened: as §1
[3] = Growth inhibition of human Hs 578T cells after 48 hrs by SRB assay; format: functional; procedure, shortened: as §1
CAKI-1 = assay: Growth inhibition of human Caki1 cells after 48 hrs by SRB assay; format: functional; conditions: CAKI-1, 48 h; procedure, shortened: as §1
RXF 393 = assay: Growth inhibition of human RXF393 cells after 48 hrs by SRB assay; format: functional; conditions: RXF 393, 48 h; procedure, shortened: as §1
SW-620 = assay: Growth inhibition of human SW620 cells after 48 hrs by SRB assay; format: functional; conditions: SW-620, 48 h; procedure, shortened: as §1
SF-268 = assay: Growth inhibition of human SF268 cells after 48 hrs by SRB assay; format: functional; conditions: SF-268, 48 h; procedure, shortened: as §1
NCI/ADR-RES = assay: Growth inhibition of human NCI/ADR-RES cells after 48 hrs by SRB assay; format: functional; procedure, shortened: as §1
[4] = Growth inhibition of human […] cells after 48 hrs by SRB assay; format: functional; procedure, shortened: as §1
Malme-3M = assay: Growth inhibition of human MALME-3M cells after 48 hrs by SRB assay; format: functional; procedure, shortened: as §1
SR = assay: Growth inhibition of human SR cells after 48 hrs by SRB assay; format: functional; procedure, shortened: as §1
KM12 = assay: Growth inhibition of human KM12 cells after 48 hrs by SRB assay; format: functional; conditions: KM12, 48 h; procedure, shortened: as §1
A498 = assay: Growth inhibition of human A498 cells after 48 hrs by SRB assay; format: functional; conditions: A498, 48 h; procedure, shortened: as §1
HT-29 = assay: Growth inhibition of human HT-29 cells after 48 hrs by SRB assay; format: functional; conditions: HT-29, 48 h; procedure, shortened: as §1
OVCAR-8 = assay: Growth inhibition of human OVCAR8 cells after 48 hrs by SRB assay; format: functional; conditions: OVCAR-8, 48 h; procedure, shortened: as §1
OVCAR-3 = assay: Growth inhibition of human OVCAR-3 cells after 48 hrs by SRB assay; format: functional; conditions: OVCAR-3, 48 h; procedure, shortened: as §1
EKVX = assay: Growth inhibition of human EKVX cells after 48 hrs by SRB assay; format: functional; procedure, shortened: as §1
MDA-MB-435 = assay: Growth inhibition of human MDA-MB-435 cells after 48 hrs by SRB assay; format: functional; conditions: MDA-MB-435, 48 h; procedure, shortened: as §1
SK-MEL-28 = assay: Growth inhibition of human SK-MEL-28 cells after 48 hrs by SRB assay; format: functional; conditions: SK-MEL-28, 48 h; procedure, shortened: as §1
IGROV-1 = assay: Growth inhibition of human IGROV1 cells after 48 hrs by SRB assay; format: functional; conditions: IGROV-1, 48 h; procedure, shortened: as §1
DU-145 = assay: Growth inhibition of human DU145 cells after 48 hrs by SRB assay; format: functional; conditions: DU-145, 48 h; procedure, shortened: as §1
HCT-116 = assay: Growth inhibition of human HCT116 cells after 48 hrs by SRB assay; format: functional; conditions: HCT-116, 48 h; procedure, shortened: as §1
M14 = assay: Growth inhibition of human M14 cells after 48 hrs by SRB assay; format: functional; conditions: M14, 48 h; procedure, shortened: as §1
HCT-15 = assay: Growth inhibition of human HCT15 cells after 48 hrs by SRB assay; format: functional; conditions: HCT-15, 48 h; procedure, shortened: as §1
CCRF-CEM = assay: Growth inhibition of human CCRF-CEM cells after 48 hrs by SRB assay; format: functional; procedure, shortened: as §1
SNB-75 = assay: Growth inhibition of human SNB75 cells after 48 hrs by SRB assay; format: functional; conditions: SNB-75, 48 h; procedure, shortened: as §1

COc1cc(C2CC(c3cccc(O)c3)=NN2C(C)=O)cc(OC)c1OC (centres undefined)
GI50 (SF-295): 0.316 µM | TGI (SF-295; read-out: pTGI (converted)): 5.01 µM | GI50 (NCI-H322M): 3.98 µM | TGI (NCI-H322M; read-out: pTGI (converted)): > 100 µM | GI50 (PC-3): 2 µM | TGI (PC-3; read-out: pTGI (converted)): > 100 µM | GI50 (786-0): 1.26 µM | TGI (786-0; read-out: pTGI (converted)): 3.98 µM | GI50 (HOP-62): 0.126 µM | TGI (HOP-62; read-out: pTGI (converted)): 2 µM | GI50 (HL-60(TB)): 1.58 µM | TGI (HL-60(TB); read-out: pTGI (converted)): 5.01 µM | GI50 (OVCAR-4): 6.31 µM | TGI (OVCAR-4; read-out: pTGI (converted)): > 100 µM | IC50 (NCI-H460 [1]): 2.3 µM | GI50 (NCI-H460 [2]): 2 µM | TGI (NCI-H460 [2]; read-out: pTGI (converted)): 10 µM | GI50 (MOLT-4): 5.01 µM | TGI (MOLT-4; read-out: pTGI (converted)): > 100 µM | GI50 (MCF7): 0.501 µM | TGI (MCF7; read-out: pTGI (converted)): 10 µM | GI50 (T47D): 3.16 µM | TGI (T47D; read-out: pTGI (converted)): > 100 µM | GI50 [3]: 0.794 µM | TGI ([3]; read-out: pTGI (converted)): 7.94 µM | GI50 (CAKI-1): 2.51 µM | TGI (CAKI-1; read-out: pTGI (converted)): > 100 µM | GI50 (RXF 393): 3.98 µM | TGI (RXF 393; read-out: pTGI (converted)): > 100 µM | GI50 (SW-620): 0.794 µM | TGI (SW-620; read-out: pTGI (converted)): > 100 µM | GI50 (SF-268): 7.94 µM | TGI (SF-268; read-out: pTGI (converted)): > 100 µM | GI50 (NCI/ADR-RES): 1.26 µM | TGI (NCI/ADR-RES; read-out: pTGI (converted)): 3.98 µM | GI50 [4]: 1 µM | TGI ([4]; read-out: pTGI (converted)): 5.01 µM | GI50 (Malme-3M): 2.51 µM | TGI (Malme-3M; read-out: pTGI (converted)): > 100 µM | GI50 (SR): 0.1 µM | TGI (SR; read-out: pTGI (converted)): > 100 µM | GI50 (KM12): 1 µM | TGI (KM12; read-out: pTGI (converted)): > 100 µM | GI50 (A498): 2.51 µM | TGI (A498; read-out: pTGI (converted)): 10 µM | GI50 (HT-29): 3.16 µM | TGI (HT-29; read-out: pTGI (converted)): > 100 µM | GI50 (OVCAR-8): 5.01 µM | TGI (OVCAR-8; read-out: pTGI (converted)): > 100 µM | GI50 (OVCAR-3): 1.26 µM | TGI (OVCAR-3; read-out: pTGI (converted)): 3.98 µM | GI50 (EKVX): 6.31 µM | TGI (EKVX; read-out: pTGI (converted)): > 100 µM | GI50 (MDA-MB-435): 0.251 µM | TGI (MDA-MB-435; read-out: pTGI (converted)): 0.794 µM | GI50 (SK-MEL-28): 5.01 µM | TGI (SK-MEL-28; read-out: pTGI (converted)): > 100 µM | GI50 (IGROV-1): 3.98 µM | TGI (IGROV-1; read-out: pTGI (converted)): > 100 µM | GI50 (DU-145): 3.16 µM | GI50 (HCT-116): 2.51 µM | TGI (HCT-116; read-out: pTGI (converted)): > 100 µM | GI50 (M14): 0.794 µM | TGI (M14; read-out: pTGI (converted)): > 100 µM | GI50 (HCT-15): 0.794 µM | TGI (HCT-15; read-out: pTGI (converted)): > 100 µM | GI50 (CCRF-CEM): 1 µM | TGI (CCRF-CEM; read-out: pTGI (converted)): 5.01 µM | GI50 (SNB-75): 0.398 µM
